Test results published in ChEMBL document CHEMBL4673212, “Investigation of synergistic antimicrobial effects of the drug combinations of meropenem and 1,2-benzisoselenazol-3(2H)-one derivatives on carbapenem-resistant Enterobacteriaceae producing NDM-1” (Eur J Med Chem, 2018).

Assays:
[1] = tested on: HeLa; experiment: Cytotoxicity against human HeLa cells assessed as increase in cell viability at 2 mg/ml measured after 48 hrs by MTT assay; assay type: cell-based
Method in brief: (§1)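 MTT assay. HeLa or L929 cells were seeded at 1×10^4/well in DMEM with 10% FBS and grown 12 h at 37 °C. They were exposed to 0.13–2 mg/mL compound (DMSO stock) for 48 h, then given 0.5 mg/mL MTT for 3 h at 37 °C. Formazan was dissolved in DMSO and read at 490 nm. Survival % was blank-corrected against the 0.5% DMSO medium control.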

[2] = target: Metallo-beta-lactamase type 2 (Klebsiella pneumoniae, UniProt C7C422); experiment: Inhibition of wild type N-terminal His6-tagged Klebsiella pneumoniae NDM-1 expressed in Escherichia coli BL21 assessed as inhibition constant using nitrocefin as substrate measured after 30 mins
Method in brief: (§2)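 1 nM purified His6-NDM-1 was mixed with varying compound concentrations in 50 mM phosphate buffer ± 50 µM ZnSO4 with BSA. Nitrocefin was added at 7× Km and velocity read at 482 nm, in triplicate. ln(% residual activity) versus incubation time gave kobs, which was fitted hyperbolically against concentration for KI and kinact.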

[3] = tested on: L929; experiment: Cytotoxicity against mouse L929 cells assessed as increase in cell viability at 0.13 to 2 mg/ml measured after 48 hrs by MTT assay relative to control; assay type: cell-based; conditions: l929, 48 h, dose 0.13-2 mg/ml; method in brief: as §1
[4] = tested on: Enterobacter cloacae; experiment: Potentiation of meropenem-induced antibacterial activity against NDM-1 producing Enterobacter cloacae isolate 10 infected in Galleria mellonella assessed as increase in larvae survival at 10 mg/kg pretreated for 1hr with compound followed by bacterial infection and measured after 48 hrs (reference value: 20 %); assay type: functional; conditions: time 49 hrs
[5] = target: Metallo-beta-lactamase type 2 (Klebsiella pneumoniae) (UniProt C7C422); experiment: Inhibition of wild type N-terminal His6-tagged Klebsiella pneumoniae NDM-1 expressed in Escherichia coli BL21 assessed as residual activity preincubated for 20 mins by rapid high dilution method relative to control
Method in brief: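 Reversibility was tested by rapid high dilution: NDM-1 was preincubated 20 min with compound, then diluted. Residual nitrocefin hydrolysis was compared with an enzyme control lacking compound.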

[6] = target: Metallo-beta-lactamase type 2 (Klebsiella pneumoniae) (UniProt C7C422); experiment: Inhibition of wild type N-terminal His6-tagged Klebsiella pneumoniae NDM-1 expressed in Escherichia coli BL21 assessed as ratio of Kinact/Ki using nitrocefin as substrate measured after 30 mins; method in brief: as §2

Sequence of Metallo-beta-lactamase type 2 (Klebsiella pneumoniae) (C7C422 whole entry): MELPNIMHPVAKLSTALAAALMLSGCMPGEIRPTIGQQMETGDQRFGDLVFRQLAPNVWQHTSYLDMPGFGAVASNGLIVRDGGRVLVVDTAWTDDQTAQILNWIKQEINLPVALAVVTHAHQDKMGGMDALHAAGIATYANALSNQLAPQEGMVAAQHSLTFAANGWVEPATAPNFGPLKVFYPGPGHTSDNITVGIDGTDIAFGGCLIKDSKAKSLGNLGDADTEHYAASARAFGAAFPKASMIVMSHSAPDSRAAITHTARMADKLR
Sequence of Metallo-beta-lactamase type 2 (C7C422 whole entry): as above

For `CC(C)(C)OC(=O)NCCn1[se]c2ccccc2c1=O`, the Activity [1] was “Non-Toxic”, the Ki [2] was 17 µM and the Activity [3] was 70%. The Activity [4] was 60%, the Activity [5] was 40% and the Ratio [6] was 0.067 mM⁻¹ s⁻¹.
